ChEMBL document CHEMBL1148166, “30-, 31-, and 32-hydroxybullatacinones: bioactive terminally hydroxylated annonaceous acetogenins from Annona bullata” (J Nat Prod, 1993)
≈ marks a conversion by molar mass, not a printed value.

Experiments:
HT-29 = test: Cytotoxicity against human HT-29 cells; assay type: functional
[1] = (§1) Toxicity in brine shrimp; assay type: organism-based; conditions: artemia, in vivo
In short: (§2)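 Lethality read-out in brine shrimp larvae (BST), used routinely to screen extracts, fractions and isolated compounds.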

A549 = test: Cytotoxicity against human A549 cells; assay type: functional; conditions: for EC50: Homo sapiens, A549, read-out: ED50 (the source's name)
MCF7 = test: Cytotoxicity against human MCF7 cells; assay type: functional; conditions: for EC50: Homo sapiens, MCF7, read-out: ED50 (the source's name)
Artemia = test: as §1; assay type: organism-based; conditions: in vivo; in short: as §2

Structure (SMILES) | ED50 (HT-29) | LC50 [1] [µg/mL] | ED50 (A549) | ED50 (MCF7) [×10⁻⁴ ug/ml] | LC50 (Artemia) [×10⁻² ug/ml] | EC50 (A549) [µg/mL] | EC50 (MCF7) [µg/mL]
CCCC(O)CCCCCC[C@H](O)[C@H]1CC[C@H]([C@H]2CC[C@H]([C@H](O)CCCCCCCCCCC3CC(CC(C)=O)C(=O)O3)O2)O1 (mixture of isomers) | 1.09 ×10⁻¹² ug/ml | 0.158 | 3.29 ×10⁻¹¹ ug/ml | 7.63 |  |  | 
CCC(O)CCCCCCC[C@H](O)[C@H]1CC[C@H]([C@H]2CC[C@H]([C@H](O)CCCCCCCCCCC3CC(CC(C)=O)C(=O)O3)O2)O1 (mixture of isomers) | <1 ×10⁻¹² ug/ml |  |  |  | 4.67 | 0.00125 | 0.161
CCCCC(O)CCCCC[C@H](O)[C@H]1CC[C@H]([C@H]2CC[C@H]([C@H](O)CCCCCCCCCCC3CC(CC(C)=O)C(=O)O3)O2)O1 (mixture of isomers) | <1 ×10⁻¹² ug/ml |  | 1.66 ×10⁻⁹ ug/ml |  | 4.05 |  | 0.105
CCCCCCCCCC[C@H](O)[C@H]1CC[C@H]([C@H]2CC[C@H]([C@H](O)CCCCCCCCCCC3CC(CC(C)=O)C(=O)O3)O2)O1 (mixture of isomers) | 1.19 ×10⁻⁶ ug/ml | 0.0054 |  |  |  | 0.00218 | 12.2
COc1cccc2c1C(=O)c1c(O)c3c(c(O)c1C2=O)C[C@@](O)(C(=O)CO)C[C@@H]3O[C@H]1C[C@H](N)[C@H](O)[C@H](C)O1 [DOXORUBICIN] | 3.32 ×10⁻⁴ ug/ml |  | 1.98 ×10⁻⁴ ug/ml |  |  |  | 0.00202 (≈ 3.72 nM)
